# Results pooled from the literature.
# Lines come from different studies, so protocols differ.
# Target: Serine/threonine-protein kinase 32B (STK32B, Homo sapiens, UniProt Q9NY57)
SMILES,assay,conditions,endpoint,value
CN1CC(Oc2cnc(C#N)cc2-c2ccn3nc(NC(=O)C4CC4)cc3c2)C1,"enzyme activity, inhibitor",1 µM,inhibition,-2%
Nc1ncnc2occ(-c3ccc(NC(=O)Nc4cc(C(F)(F)F)ccc4F)cc3)c12,cell-free assay,20 µM,remaining signal,0.9%
CS(=O)(=O)c1cc(C2(NC(=O)c3cncc4c3cnn4-c3ccc(F)cc3)CC2)ccn1,"cell-free assay, competition with immobilised ligand",1 µM,remaining binding,100%
Cc1sc(C(=O)NC2COC2)cc1-n1cc(NC(=O)Nc2c(F)cccc2Cl)cn1,"enzyme activity, inhibitor",10 µM,remaining activity,89.8%
Cc1ccc(C(=O)Nc2ccc(CN3CCN(C)CC3)c(C(F)(F)F)c2)cc1C#Cc1cnc2cccnn12,cell-free assay,23.5 nM,remaining signal,98%
CC(C)(O)[C@H]1CC[C@H](Nc2ccc3ncc(-c4cccc(C(F)(F)F)c4)n3n2)CC1,"enzyme activity, inhibitor",1 µM,remaining activity,96.8%
COc1cc(Cl)c(C(=O)N[C@@H](CN[C@H]2CC[C@@H](N)CC2)Cc2ccc(C#N)cc2)cc1-c1ccc(CN[C@H](C)c2ccc(C)cc2)o1,"enzyme activity, inhibitor",1 µM,remaining activity,102%
O=C(Nc1cnn(-c2csc(C(=O)NC3COC3)c2)c1)Nc1ccccc1Cl,"enzyme activity, inhibitor",5 µM,remaining activity,122%
COc1ccc2c(c1)O[C@@H](c1ccc(OC)c(OC)c1)C[C@H]2NC(=O)C1(c2ccc3c(c2)OC(F)(F)O3)CC1,"cell-free assay, competition with immobilised ligand",1 µM,remaining binding,100%
